Source: ChEMBL document CHEMBL5058577, “EUbOPEN Chemogenomics Library 2 (Multiplex)” (2022)

Test system: U2OS
Assay: Multiplex assay against U2OS
Format: toxicity, cell-based
Conditions: human
Procedure, shortened: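 Tubulin, mitochondrial-mass and membrane-permeability phenotypes are per cents of healthy-nucleus cells. Cells were gated by CellPathfinder machine learning into Hoechst high-intensity objects or normal cells, normal cells into healthy, pyknosed or fragmented nuclei, and pyknosed cells into mitotic or apoptotic. Before that, live cells stained at seeding with Hoechst33342, BioTracker Green Microtubule Cytoskeleton Dye, MitoTracker Red and Annexin V Alexa Fluor 680 were imaged on a CQ1 microscope at 37°C and 5% CO2 after compound addition.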

[1] = 12 h, 1 µM, compound concentration 1 uM, replicate 1
[2] = 12 h, 1 µM, compound concentration 1 uM, replicate 2
[3] = 12 h, 10 µM, compound concentration 10 uM, replicate 1
[4] = 12 h, 10 µM, compound concentration 10 uM, replicate 2
[5] = 24 h, 1 µM, compound concentration 1 uM, replicate 1
[6] = 24 h, 1 µM, compound concentration 1 uM, replicate 2
[7] = 24 h, 10 µM, compound concentration 10 uM, replicate 1
[8] = 24 h, 10 µM, compound concentration 10 uM, replicate 2
[9] = 48 h, 1 µM, compound concentration 1 uM, replicate 1
[10] = 48 h, 1 µM, compound concentration 1 uM, replicate 2
[11] = 48 h, 10 µM, compound concentration 10 uM, replicate 1
[12] = 48 h, 10 µM, compound concentration 10 uM, replicate 2

Structure (SMILES): CN1CCC(C(=O)c2cccc(NC(=O)c3c(F)cc(F)cc3F)n2)CC1
- Population Apoptotic (%) [1]: 90%
- Population Fragmented Nuclei (%) [1]: 20%
- Population Healthy Nuclei (%) [1]: 70%
- Population Hoechst High Intensity Objects (%) [1]: 2%
- Population Membrane Permeable-Phenotype (%) [1]: 8%
- Population Mitochondria Different-Phenotype (%) [1]: 3%
- Population Mitotic Cells (%) [1]: 10%
- Population Normal (%) [1]: 97%
- Population Pyknosed Nuclei (%) [1]: 9%
- Population Tubulin-Different-Phenotype (%) [1]: 5%
- Total Cell Count [1]: 218
- Population Apoptotic (%) [2]: 57%
- Population Healthy Nuclei (%) [2]: 71%
- Population Hoechst High Intensity Objects (%) [2]: 1%
- Population Membrane Permeable-Phenotype (%) [2]: 9%
- Population Mitochondria Different-Phenotype (%) [2]: 11%
- Population Mitotic Cells (%) [2]: 42%
- Population Normal (%) [2]: 98%
- Population Pyknosed Nuclei (%) [2]: 7%
- Population Tubulin-Different-Phenotype (%) [2]: 6%
- Total Cell Count [2]: 89
- Population Apoptotic (%) [3]: 65%
- Population Fragmented Nuclei (%) [3]: 27%
- Population Healthy Nuclei (%) [3]: 63%
- Population Hoechst High Intensity Objects (%) [3]: 1%
- Population Membrane Permeable-Phenotype (%) [3]: 14%
- Population Mitochondria Different-Phenotype (%) [3]: 13%
- Population Mitotic Cells (%) [3]: 34%
- Population Normal (%) [3]: 98%
- Population Pyknosed Nuclei (%) [3]: 9%
- Population Tubulin-Different-Phenotype (%) [3]: 12%
- Total Cell Count [3]: 270
- Population Apoptotic (%) [4]: 64%
- Population Fragmented Nuclei (%) [4]: 14%
- Population Healthy Nuclei (%) [4]: 68%
- Population Membrane Permeable-Phenotype (%) [4]: 15%
- Population Mitochondria Different-Phenotype (%) [4]: 18%
- Population Mitotic Cells (%) [4]: 35%
- Population Pyknosed Nuclei (%) [4]: 16%
- Population Tubulin-Different-Phenotype (%) [4]: 15%
- Total Cell Count [4]: 103
- Population Apoptotic (%) [5]: 85%
- Population Fragmented Nuclei (%) [5]: 22%
- Population Healthy Nuclei (%) [5]: 67%
- Population Hoechst High Intensity Objects (%) [5]: 2%
- Population Membrane Permeable-Phenotype (%) [5]: 4%
- Population Mitochondria Different-Phenotype (%) [5]: 3%
- Population Mitotic Cells (%) [5]: 14%
- Population Normal (%) [5]: 97%
- Population Pyknosed Nuclei (%) [5]: 9%
- Population Tubulin-Different-Phenotype (%) [5]: 3%
- Total Cell Count [5]: 284
- Population Apoptotic (%) [6]: 72%
- Population Fragmented Nuclei (%) [6]: 18%
- Population Healthy Nuclei (%) [6]: 71%
- Population Hoechst High Intensity Objects (%) [6]: 0%
- Population Membrane Permeable-Phenotype (%) [6]: 6%
- Population Mitochondria Different-Phenotype (%) [6]: 10%
- Population Mitotic Cells (%) [6]: 27%
- Population Normal (%) [6]: 99%
- Population Tubulin-Different-Phenotype (%) [6]: 0%
- Total Cell Count [6]: 113
- Population Apoptotic (%) [7]: 82%
- Population Fragmented Nuclei (%) [7]: 21%
- Population Healthy Nuclei (%) [7]: 68%
- Population Hoechst High Intensity Objects (%) [7]: 2%
- Population Membrane Permeable-Phenotype (%) [7]: 8%
- Population Mitochondria Different-Phenotype (%) [7]: 9%
- Population Mitotic Cells (%) [7]: 17%
- Population Normal (%) [7]: 97%
- Population Pyknosed Nuclei (%) [7]: 9%
- Population Tubulin-Different-Phenotype (%) [7]: 5%
- Total Cell Count [7]: 298
- Population Apoptotic (%) [8]: 66%
- Population Fragmented Nuclei (%) [8]: 15%
- Population Hoechst High Intensity Objects (%) [8]: 5%
- Population Membrane Permeable-Phenotype (%) [8]: 10%
- Population Mitochondria Different-Phenotype (%) [8]: 15%
- Population Mitotic Cells (%) [8]: 33%
- Population Normal (%) [8]: 94%
- Population Pyknosed Nuclei (%) [8]: 15%
- Population Tubulin-Different-Phenotype (%) [8]: 10%
- Total Cell Count [8]: 126
- Population Apoptotic (%) [9]: 100%
- Population Fragmented Nuclei (%) [9]: 17%
- Population Healthy Nuclei (%) [9]: 70%
- Population Hoechst High Intensity Objects (%) [9]: 2%
- Population Membrane Permeable-Phenotype (%) [9]: 4%
- Population Mitochondria Different-Phenotype (%) [9]: 1%
- Population Mitotic Cells (%) [9]: 0%
- Population Normal (%) [9]: 97%
- Population Pyknosed Nuclei (%) [9]: 11%
- Population Tubulin-Different-Phenotype (%) [9]: 2%
- Total Cell Count [9]: 394
- Population Apoptotic (%) [10]: 89%
- Population Fragmented Nuclei (%) [10]: 29%
- Population Healthy Nuclei (%) [10]: 57%
- Population Hoechst High Intensity Objects (%) [10]: 5%
- Population Membrane Permeable-Phenotype (%) [10]: 12%
- Population Mitochondria Different-Phenotype (%) [10]: 8%
- Population Mitotic Cells (%) [10]: 10%
- Population Normal (%) [10]: 94%
- Population Pyknosed Nuclei (%) [10]: 13%
- Population Tubulin-Different-Phenotype (%) [10]: 4%
- Total Cell Count [10]: 149
- Population Apoptotic (%) [11]: 85%
- Population Fragmented Nuclei (%) [11]: 18%
- Population Healthy Nuclei (%) [11]: 69%
- Population Hoechst High Intensity Objects (%) [11]: 3%
- Population Membrane Permeable-Phenotype (%) [11]: 8%
- Population Mitochondria Different-Phenotype (%) [11]: 3%
- Population Mitotic Cells (%) [11]: 14%
- Population Normal (%) [11]: 96%
- Population Pyknosed Nuclei (%) [11]: 12%
- Population Tubulin-Different-Phenotype (%) [11]: 3%
- Total Cell Count [11]: 398
- Population Fragmented Nuclei (%) [12]: 15%
- Population Membrane Permeable-Phenotype (%) [12]: 16%
- Population Mitochondria Different-Phenotype (%) [12]: 10%
- Population Pyknosed Nuclei (%) [12]: 14%
- Population Tubulin-Different-Phenotype (%) [12]: 8%
- Total Cell Count [12]: 189
